Where a SMILES comes first, the peptide text is derived from it. [ ]: non-standard residue; d: D form. Hyp = O=C(O)[C@@H]1C[C@@H](O)CN1
Key:
[1] = biological target: T1, Pituitary adenylate cyclase-activating polypeptide type I receptor (Homo sapiens, UniProt P41586); experiment: Agonist activity at human recombinant PAC1 receptor expressed in CHO cells assessed as PACAP38-induced calcium mobilization by FLIPR assay relative to PACAP38; type: functional, cell-based
Procedure, shortened: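 CHO cells stably expressing recombinant human PAC1, plated 24 h before assay, loaded with fluo-4 AM for 60 min at 37 °C in the dark, then rinsed into HBSS for 15 min at 37 °C. Peptide was added 18 s into a 150 s read (ex 480/em 525 nm), at final concentrations of 1 × 10-12 to 1 × 10^-5 M. Response was normalised to 1 × 10^-5 M PACAP38 on each plate. EC50 and efficacy came from nonlinear regression; 4-10 independent assays in duplicate.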
Target sequence in this assay (P41586 21-468 limits assumed): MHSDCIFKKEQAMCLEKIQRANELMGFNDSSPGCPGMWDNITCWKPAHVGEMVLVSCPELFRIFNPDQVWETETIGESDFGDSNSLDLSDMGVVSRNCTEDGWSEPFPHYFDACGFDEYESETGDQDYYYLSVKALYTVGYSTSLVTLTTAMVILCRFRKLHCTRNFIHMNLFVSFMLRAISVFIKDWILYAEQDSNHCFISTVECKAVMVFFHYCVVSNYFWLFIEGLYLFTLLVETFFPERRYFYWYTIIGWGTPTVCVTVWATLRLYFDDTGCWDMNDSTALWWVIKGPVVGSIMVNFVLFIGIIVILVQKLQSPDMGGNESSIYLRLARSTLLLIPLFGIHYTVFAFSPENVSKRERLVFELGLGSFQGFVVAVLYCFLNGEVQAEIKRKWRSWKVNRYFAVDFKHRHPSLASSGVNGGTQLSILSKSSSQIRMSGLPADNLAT

[2] = biological target: T1, Pituitary adenylate cyclase-activating polypeptide type I receptor; experiment: Agonist activity at human recombinant PAC1 receptor expressed in CHO cells assessed as PACAP38-induced calcium mobilization by FLIPR assay; type: functional, cell-based
Procedure, shortened: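 CHO cells stably expressing recombinant human PAC1, plated 24 h before assay, loaded with fluo-4 AM for 60 min at 37 °C in the dark, then rinsed into HBSS for 15 min at 37 °C. EC50 and efficacy came from nonlinear regression; 4-10 independent assays in duplicate.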
Target sequence in this assay (P41586 whole entry): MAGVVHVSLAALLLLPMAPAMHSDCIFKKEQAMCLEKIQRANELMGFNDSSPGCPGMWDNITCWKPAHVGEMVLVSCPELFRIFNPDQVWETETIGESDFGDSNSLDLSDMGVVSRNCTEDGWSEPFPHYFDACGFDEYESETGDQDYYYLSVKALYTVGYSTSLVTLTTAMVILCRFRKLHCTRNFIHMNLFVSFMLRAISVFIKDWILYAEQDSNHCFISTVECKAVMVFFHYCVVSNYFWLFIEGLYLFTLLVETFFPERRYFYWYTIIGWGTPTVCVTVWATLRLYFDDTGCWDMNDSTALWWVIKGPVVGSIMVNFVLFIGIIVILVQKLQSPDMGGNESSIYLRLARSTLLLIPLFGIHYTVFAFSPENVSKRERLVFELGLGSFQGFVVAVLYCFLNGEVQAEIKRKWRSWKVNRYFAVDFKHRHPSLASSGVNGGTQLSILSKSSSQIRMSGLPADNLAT

[3] = biological target: T1, Pituitary adenylate cyclase-activating polypeptide type I receptor; experiment: Displacement of [125I]Ac-PACAP27 from human recombinant PAC1 receptor expressed in CHO cells by gamma- counter; type: cell-based
Target sequence in this assay (P41586 whole entry): as above

Row | Emax [1] [%] | EC50 [2] [nM] | IC50 [3] [nM] | SMILES
1 | 50.4 | 17.3 | 208 | CC[C@H](C)[C@H](NC(=O)CNC(=O)[C@H](CC(=O)O)NC(=O)[C@H](CO)NC(=O)[C@@H](N)Cc1cnc[nH]1)C(=O)N[C@@H](C)C(=O)N[C@H](C(=O)N[C@@H](CC(=O)O)C(=O)N[C@@H](CO)C(=O)N[C@@H](Cc1ccc(O)cc1)C(=O)N[C@@H](CO)C(=O)N[C@@H](CCCNC(=N)N)C(=O)N[C@@H](Cc1ccc(O)cc1)C(=O)N[C@@H](CCCNC(=N)N)C(=O)N[C@@H](CCCCN)C(=O)N[C@@H](CCC(N)=O)C(=O)N[C@@H](CCSC)C(=O)N[C@@H](C)C(=O)N[C@H](C(=O)N[C@@H](CCCCN)C(=O)N[C@@H](CCCCN)C(=O)N[C@@H](Cc1ccc(O)cc1)C(=O)N[C@@H](CC(C)C)C(=O)N[C@@H](C)C(=O)N[C@@H](C)C(=O)N[C@H](C(=O)N[C@@H](CC(C)C)C(=O)NCC(=O)N[C@@H](CCCCN)C(=O)N[C@@H](CCCNC(=N)N)C(=O)N[C@@H](Cc1ccc(O)cc1)C(=O)N[C@@H](CCCCN)C(=O)N[C@@H](CCC(N)=O)C(=O)N[C@@H](CCCNC(=N)N)C(=O)N[C@H](C(=O)N[C@@H](CCCCN)C(=O)N[C@@H](CC(N)=O)C(=O)N[C@@H](CCCCN)C(N)=O)C(C)C)C(C)C)C(C)C)[C@@H](C)O (H-HSDGIATDSYSRYRKQMAVKKYLAAVLGKRYKQRVKNK-NH2)
2 | 104 | 10.1 | 9.5 | CC[C@H](C)[C@H](NC(=O)CNC(=O)[C@H](CC(=O)O)NC(=O)C(C)(C)NC(=O)[C@@H](N)Cc1cnc[nH]1)C(=O)N[C@@H](Cc1ccccc1)C(=O)N[C@H](C(=O)N[C@@H](CC(=O)O)C(=O)N[C@@H](CO)C(=O)N[C@@H](Cc1ccc(O)cc1)C(=O)N[C@@H](CO)C(=O)N[C@@H](CCCNC(=N)N)C(=O)N[C@@H](Cc1ccc(O)cc1)C(=O)N[C@@H](CCCNC(=N)N)C(=O)N[C@@H](CCCCN)C(=O)N[C@@H](CCC(N)=O)C(=O)N[C@@H](CCSC)C(=O)N[C@@H](C)C(=O)N[C@H](C(=O)N[C@@H](CCCCN)C(=O)N[C@@H](CCCCN)C(=O)N[C@@H](Cc1ccc(O)cc1)C(=O)N[C@@H](CC(C)C)C(=O)N[C@@H](C)C(=O)N[C@@H](C)C(=O)N[C@H](C(=O)N[C@@H](CC(C)C)C(N)=O)C(C)C)C(C)C)[C@@H](C)O
3 | 98.1 | 6.8 | 5.1 | CC[C@H](C)[C@H](NC(=O)CNC(=O)[C@H](CC(=O)O)NC(=O)[C@H](C)NC(=O)[C@@H](N)Cc1cnc[nH]1)C(=O)N[C@@H](Cc1ccccc1)C(=O)N[C@H](C(=O)N[C@@H](CC(=O)O)C(=O)N[C@@H](CO)C(=O)N[C@@H](Cc1ccc(O)cc1)C(=O)N[C@@H](CO)C(=O)N[C@@H](CCCNC(=N)N)C(=O)N[C@@H](Cc1ccc(O)cc1)C(=O)N[C@@H](CCCNC(=N)N)C(=O)N[C@@H](CCCCN)C(=O)N[C@@H](CCC(N)=O)C(=O)N[C@@H](CCSC)C(=O)N[C@@H](C)C(=O)N[C@H](C(=O)N[C@@H](CCCCN)C(=O)N[C@@H](CCCCN)C(=O)N[C@@H](Cc1ccc(O)cc1)C(=O)N[C@@H](CC(C)C)C(=O)N[C@@H](C)C(=O)N[C@@H](C)C(=O)N[C@H](C(=O)N[C@@H](CC(C)C)C(N)=O)C(C)C)C(C)C)[C@@H](C)O
4 | 89.3 | 4.1 | 8.5 | CC[C@H](C)[C@H](NC(=O)CNC(=O)[C@H](CC(=O)O)NC(=O)[C@@H]1CCCN1C(=O)[C@@H](N)Cc1cnc[nH]1)C(=O)N[C@@H](Cc1ccccc1)C(=O)N[C@H](C(=O)N[C@@H](CC(=O)O)C(=O)N[C@@H](CO)C(=O)N[C@@H](Cc1ccc(O)cc1)C(=O)N[C@@H](CO)C(=O)N[C@@H](CCCNC(=N)N)C(=O)N[C@@H](Cc1ccc(O)cc1)C(=O)N[C@@H](CCCNC(=N)N)C(=O)N[C@@H](CCCCN)C(=O)N[C@@H](CCC(N)=O)C(=O)N[C@@H](CCSC)C(=O)N[C@@H](C)C(=O)N[C@H](C(=O)N[C@@H](CCCCN)C(=O)N[C@@H](CCCCN)C(=O)N[C@@H](Cc1ccc(O)cc1)C(=O)N[C@@H](CC(C)C)C(=O)N[C@@H](C)C(=O)N[C@@H](C)C(=O)N[C@H](C(=O)N[C@@H](CC(C)C)C(=O)NCC(=O)N[C@@H](CCCCN)C(=O)N[C@@H](CCCNC(=N)N)C(=O)N[C@@H](Cc1ccc(O)cc1)C(=O)N[C@@H](CCCCN)C(=O)N[C@@H](CCC(N)=O)C(=O)N[C@@H](CCCNC(=N)N)C(=O)N[C@H](C(=O)N[C@@H](CCCCN)C(=O)N[C@@H](CC(N)=O)C(=O)N[C@@H](CCCCN)C(N)=O)C(C)C)C(C)C)C(C)C)[C@@H](C)O
5 | 94 | 0.7 | 8.6 | CC[C@H](C)[C@H](NC(=O)CNC(=O)[C@H](CC(=O)O)NC(=O)[C@@H]1C[C@@H](O)CN1C(=O)[C@@H](N)Cc1cnc[nH]1)C(=O)N[C@@H](Cc1ccccc1)C(=O)N[C@H](C(=O)N[C@@H](CC(=O)O)C(=O)N[C@@H](CO)C(=O)N[C@@H](Cc1ccc(O)cc1)C(=O)N[C@@H](CO)C(=O)N[C@@H](CCCNC(=N)N)C(=O)N[C@@H](Cc1ccc(O)cc1)C(=O)N[C@@H](CCCNC(=N)N)C(=O)N[C@@H](CCCCN)C(=O)N[C@@H](CCC(N)=O)C(=O)N[C@@H](CCSC)C(=O)N[C@@H](C)C(=O)N[C@H](C(=O)N[C@@H](CCCCN)C(=O)N[C@@H](CCCCN)C(=O)N[C@@H](Cc1ccc(O)cc1)C(=O)N[C@@H](CC(C)C)C(=O)N[C@@H](C)C(=O)N[C@@H](C)C(=O)N[C@H](C(=O)N[C@@H](CC(C)C)C(=O)NCC(=O)N[C@@H](CCCCN)C(=O)N[C@@H](CCCNC(=N)N)C(=O)N[C@@H](Cc1ccc(O)cc1)C(=O)N[C@@H](CCCCN)C(=O)N[C@@H](CCC(N)=O)C(=O)N[C@@H](CCCNC(=N)N)C(=O)N[C@H](C(=O)N[C@@H](CCCCN)C(=O)N[C@@H](CC(N)=O)C(=O)N[C@@H](CCCCN)C(N)=O)C(C)C)C(C)C)C(C)C)[C@@H](C)O (H-H[Hyp]DGIFTDSYSRYRKQMAVKKYLAAVLGKRYKQRVKNK-NH2)
6 | 38.2 | 2480 | 775 | CSCC[C@H](NC(=O)[C@H](CCC(N)=O)NC(=O)[C@H](CCCCN)NC(=O)[C@H](CCCNC(=N)N)NC(=O)[C@H](Cc1ccc(O)cc1)NC(=O)[C@H](CCCNC(=N)N)NC(=O)[C@H](CO)NC(=O)[C@H](Cc1ccc(O)cc1)NC(=O)[C@H](CO)NC(=O)[C@H](CC(=O)O)NC(=O)[C@@H](NC(=O)[C@H](Cc1ccccc1)NC(=O)[C@H](CC(C)C)N1CC[C@H](NC(=O)[C@H](CC(=O)O)NC(=O)[C@H](CO)NC(=O)[C@@H](N)Cc2cnc[nH]2)C1=O)[C@@H](C)O)C(=O)N[C@@H](C)C(=O)N[C@H](C(=O)N[C@@H](CCCCN)C(=O)N[C@@H](CCCCN)C(=O)N[C@@H](Cc1ccc(O)cc1)C(=O)N[C@@H](CC(C)C)C(=O)N[C@@H](C)C(=O)N[C@@H](C)C(=O)N[C@H](C(=O)N[C@@H](CC(C)C)C(=O)NCC(=O)N[C@@H](CCCCN)C(=O)N[C@@H](CCCNC(=N)N)C(=O)N[C@@H](Cc1ccc(O)cc1)C(=O)N[C@@H](CCCCN)C(=O)N[C@@H](CCC(N)=O)C(=O)N[C@@H](CCCNC(=N)N)C(=O)N[C@H](C(=O)N[C@@H](CCCCN)C(=O)N[C@@H](CC(N)=O)C(=O)N[C@@H](CCCCN)C(N)=O)C(C)C)C(C)C)C(C)C
7 | 107 | 2.9 | – | CC[C@H](C)[C@H](NC(=O)CNC(=O)[C@H](CC(=O)O)NC(=O)[C@H](CO)NC(=O)[C@H](N)Cc1cnc[nH]1)C(=O)N[C@@H](Cc1ccccc1)C(=O)N[C@H](C(=O)N[C@@H](CC(=O)O)C(=O)N[C@@H](CO)C(=O)N[C@@H](Cc1ccc(O)cc1)C(=O)N[C@@H](CO)C(=O)N[C@@H](CCCNC(=N)N)C(=O)N[C@@H](Cc1ccc(O)cc1)C(=O)N[C@@H](CCCNC(=N)N)C(=O)N[C@@H](CCCCN)C(=O)N[C@@H](CCC(N)=O)C(=O)N[C@@H](CCSC)C(=O)N[C@@H](C)C(=O)N[C@H](C(=O)N[C@@H](CCCCN)C(=O)N[C@@H](CCCCN)C(=O)N[C@@H](Cc1ccc(O)cc1)C(=O)N[C@@H](CC(C)C)C(=O)N[C@@H](C)C(=O)N[C@@H](C)C(=O)N[C@H](C(=O)N[C@@H](CC(C)C)C(=O)NCC(=O)N[C@@H](CCCCN)C(=O)N[C@@H](CCCNC(=N)N)C(=O)N[C@@H](Cc1ccc(O)cc1)C(=O)N[C@@H](CCCCN)C(=O)N[C@@H](CCC(N)=O)C(=O)N[C@@H](CCCNC(=N)N)C(=O)N[C@H](C(=O)N[C@@H](CCCCN)C(=O)N[C@@H](CC(N)=O)C(=O)N[C@@H](CCCCN)C(N)=O)C(C)C)C(C)C)C(C)C)[C@@H](C)O
8 | 93 | 48.8 | – | CC[C@H](C)[C@H](NC(=O)CNC(=O)[C@H](CC(=O)O)NC(=O)[C@H](CO)N(C)C(=O)[C@@H](N)Cc1cnc[nH]1)C(=O)N[C@@H](Cc1ccccc1)C(=O)N[C@H](C(=O)N[C@@H](CC(=O)O)C(=O)N[C@@H](CO)C(=O)N[C@@H](Cc1ccc(O)cc1)C(=O)N[C@@H](CO)C(=O)N[C@@H](CCCNC(=N)N)C(=O)N[C@@H](Cc1ccc(O)cc1)C(=O)N[C@@H](CCCNC(=N)N)C(=O)N[C@@H](CCCCN)C(=O)N[C@@H](CCC(N)=O)C(=O)N[C@@H](CCSC)C(=O)N[C@@H](C)C(=O)N[C@H](C(=O)N[C@@H](CCCCN)C(=O)N[C@@H](CCCCN)C(=O)N[C@@H](Cc1ccc(O)cc1)C(=O)N[C@@H](CC(C)C)C(=O)N[C@@H](C)C(=O)N[C@@H](C)C(=O)N[C@H](C(=O)N[C@@H](CC(C)C)C(N)=O)C(C)C)C(C)C)[C@@H](C)O
